# What was measured:
# [1] = system: Bacillus subtilis; test: Tested in vitro against Bacillus subtilis ATCC 6633 by agar dilution method; type: functional
# How it was run: (§1)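 MIC by 2-fold agar dilution on Mueller–Hinton agar (footnote says sensitivity test agar).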
# [2] = system: Escherichia coli; test: Tested in vitro against Escherichia coli NIHJ JC-2 by agar dilution method; type: functional; how it was run: as §1
# [3] = system: Pseudomonas aeruginosa; test: Tested in vitro against Pseudomonas aeruginosa E-2 by agar dilution method; type: functional; how it was run: as §1
# [4] = system: Staphylococcus aureus; test: Tested in vitro against Staphylococcus aureus IID803 by agar dilution method; type: functional; how it was run: as §1
# [5] = system: Klebsiella pneumoniae; test: Tested in vitro against Klebsiella pneumoniae PCI-602 by agar dilution method; type: functional; how it was run: as §1
# [6] = system: Staphylococcus aureus; test: Tested in vitro against Staphylococcus aureus FDA209P JC-1 by agar dilution method; type: functional; how it was run: as §1
# [7] = system: Proteus vulgaris; test: Tested in vitro against Proteus vulgaris OX-19 by agar dilution method; type: functional; how it was run: as §1
# [8] = system: Staphylococcus epidermidis; test: Tested in vitro against Staphylococcus epidermidis IAM12896 by agar dilution method; type: functional; how it was run: as §1
# [9] = system: Serratia marcescens; test: Tested in vitro against Serratia marcescens IAM1184 by agar dilution method; type: functional; how it was run: as §1
# [10] = system: Salmonella typhimurium; test: Tested in vitro against Salmonella Typhimurium IID971 by agar dilution method; type: functional, Salmonella enterica subsp. enterica serovar Typhimurium; conditions: Salmonella enterica; how it was run: as §1
# [11] = system: Pseudomonas aeruginosa; test: Tested in vivo against Pseudomonas aeruginosa E-2 in mice after peroral dose of drug with 0.5% sodium carboxy methyl cellulose; type: functional; conditions: po
# How it was run: (§2)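 Mice infected, then given compound orally 1 h post-infection as a suspension in 0.5% sodium CMC. ED50 calculated from cumulative mortality on day 7 post-infection by shortened Weil method.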
# [12] = system: Staphylococcus aureus; test: Tested in vivo against Staphylococcus aureus IID803 in mice after peroral dose of drug with 0.5% sodium carboxy methyl cellulose; type: functional; conditions: po; how it was run: as §2
# [13] = system: Pseudomonas aeruginosa; test: Tested in vitro against Pseudomonas aeruginosa IFO3445 by agar dilution method; type: functional; how it was run: as §1
structure (smiles),measurement,setting,value
CC1CN(c2c(F)cc3c(=O)c(C(=O)O)cn(C4CC4)c3c2F)CCN1 (stereo unspecified),MIC,[1],0.05 µg/mL
same,MIC,[2],0.05 µg/mL
same,MIC,[3],1.56 µg/mL
same,MIC,[4],0.2 µg/mL
same,MIC,[5],0.0125 µg/mL
same,MIC,[6],0.39 µg/mL
same,MIC,[7],0.05 µg/mL
same,MIC,[8],0.78 µg/mL
same,MIC,[9],0.39 µg/mL
same,MIC,[10],0.025 µg/mL
same,ED50,[11],8.84 mg/kg
same,ED50,[12],2.21 mg/kg
same,MIC,[13],1.56 µg/mL
O=C(O)c1cn(C2CC2)c2c(F)c(N3CCNCC3)c(F)cc2c1=O,MIC,[1],0.1 µg/mL
same,MIC,[2],0.05 µg/mL
same,MIC,[3],0.78 µg/mL
same,MIC,[4],0.39 µg/mL
same,MIC,[5],0.025 µg/mL
same,MIC,[6],0.2 µg/mL
same,MIC,[7],0.05 µg/mL
same,MIC,[8],0.78 µg/mL
same,MIC,[9],0.39 µg/mL
same,MIC,[10],0.025 µg/mL
same,ED50,[11],6.7 mg/kg
same,ED50,[12],5.82 mg/kg
same,MIC,[13],0.78 µg/mL
CCn1cc(C(=O)O)c(=O)c2cc(F)c(N3CCNCC3)cc21 [NORFLOXACIN],MIC,[1],0.39 µg/mL
same,MIC,[2],0.39 µg/mL
same,MIC,[3],3.13 µg/mL
same,MIC,[4],1.56 µg/mL
same,MIC,[5],0.1 µg/mL
same,MIC,[6],0.39 µg/mL
same,MIC,[7],0.2 µg/mL
same,MIC,[8],3.13 µg/mL
same,MIC,[9],0.78 µg/mL
same,MIC,[10],0.1 µg/mL
same,ED50,[11],107 mg/kg
same,ED50,[12],91.7 mg/kg
same,MIC,[13],3.13 µg/mL
O=C(O)c1cn(C2CC2)c2cc(N3CCNCC3)c(F)cc2c1=O [CIPROFLOXACIN],MIC,[1],0.1 µg/mL
same,MIC,[3],0.78 µg/mL
same,MIC,[4],0.78 µg/mL
same,MIC,[5],0.025 µg/mL
same,MIC,[6],0.39 µg/mL
same,MIC,[7],0.05 µg/mL
same,MIC,[8],1.56 µg/mL
same,MIC,[9],0.39 µg/mL
same,MIC,[10],0.025 µg/mL
same,ED50,[11],30.8 mg/kg
same,ED50,[12],35.4 mg/kg
same,MIC,[13],0.78 µg/mL
CC1CN(c2c(F)cc3c(=O)c(C(=O)O)cn(C4CC4)c3c2F)CCN1O (stereo unspecified),MIC,[1],0.025 µg/mL
same,MIC,[2],0.1 µg/mL
same,MIC,[3],3.13 µg/mL
same,MIC,[4],0.2 µg/mL
same,MIC,[5],0.025 µg/mL
same,MIC,[6],0.39 µg/mL
same,MIC,[7],0.1 µg/mL
same,MIC,[8],0.78 µg/mL
same,MIC,[9],0.78 µg/mL
same,MIC,[10],0.05 µg/mL
same,ED50,[11],22.9 mg/kg
same,ED50,[12],1.67 mg/kg
same,MIC,[13],3.13 µg/mL
CC1CN(c2c(F)cc3c(=O)c(C(=O)O)cn(C4CC4)c3c2F)CC(C)N1O (stereo unspecified),MIC,[1],0.05 µg/mL
same,MIC,[2],0.78 µg/mL
same,MIC,[3],12.5 µg/mL
same,MIC,[4],0.2 µg/mL
same,MIC,[5],0.1 µg/mL
same,MIC,[6],0.2 µg/mL
same,MIC,[7],0.39 µg/mL
same,MIC,[8],0.39 µg/mL
same,MIC,[9],6.25 µg/mL
same,MIC,[10],0.78 µg/mL
same,ED50,[11],35.4 mg/kg
same,ED50,[12],1.67 mg/kg
same,MIC,[13],12.5 µg/mL
CC1CN(c2c(F)cc3c(=O)c(C(=O)O)cn(C4CC4)c3c2F)CC(C)N1 (stereo unspecified),MIC,[1],0.1 µg/mL
same,MIC,[2],0.1 µg/mL
same,MIC,[3],3.13 µg/mL
same,MIC,[4],0.39 µg/mL
same,MIC,[5],0.025 µg/mL
same,MIC,[6],0.39 µg/mL
same,MIC,[7],0.1 µg/mL
same,MIC,[8],0.78 µg/mL
same,MIC,[9],0.78 µg/mL
same,MIC,[10],0.1 µg/mL
same,ED50,[11],11.7 mg/kg
same,ED50,[12],2.21 mg/kg
same,MIC,[13],3.13 µg/mL
CC1COc2c(N3CCN(C)CC3)c(F)cc3c(=O)c(C(=O)O)cn1c23 (stereo unspecified) [OFLOXACIN],MIC,[1],0.2 µg/mL
same,MIC,[2],0.2 µg/mL
same,MIC,[3],3.13 µg/mL
same,MIC,[4],0.78 µg/mL
same,MIC,[5],0.1 µg/mL
same,MIC,[6],0.39 µg/mL
same,MIC,[7],0.1 µg/mL
same,MIC,[8],0.78 µg/mL
same,MIC,[9],0.78 µg/mL
same,MIC,[10],0.1 µg/mL
same,ED50,[11],54.5 mg/kg
same,ED50,[12],8.84 mg/kg
same,MIC,[13],3.13 µg/mL
O=C(O)c1cn(C2CC2)c2c(F)c(N3CCN(O)CC3)c(F)cc2c1=O,MIC,[1],0.05 µg/mL
same,MIC,[2],0.1 µg/mL
same,MIC,[3],1.56 µg/mL
same,MIC,[4],0.39 µg/mL
same,MIC,[5],0.025 µg/mL
same,MIC,[6],0.39 µg/mL
same,MIC,[7],0.05 µg/mL
same,MIC,[8],0.78 µg/mL
same,MIC,[9],0.78 µg/mL
same,MIC,[10],0.025 µg/mL
same,ED50,[11],4.81 mg/kg
same,ED50,[12],3.34 mg/kg
same,MIC,[13],1.56 µg/mL

# Source: ChEMBL document CHEMBL1126799, “Synthesis of antimicrobial agents. 5. In vivo metabolism of 7-(4-hydroxypiperazin-1-yl)quinolones” (1993)
